Screening results: PubChem BioAssay, Johns Hopkins Ion Channel Center
TRPC6 inhibitor: mouse TRPC6 channel inhibition; B-score at 10 µM; AID 2553; HEK293-TRPC6, membrane potential dye, ACh-evoked depolarization; stronger effect = lower value; Q61143; 310,000 tested, 1.1% active;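 active means B-score under library mean minus 3 SD, initial fluorescence not abnormally high, positive integrated signal ratio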;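 further: B-score derived from integrated fluorescence ratio over the kinetic read; more negative B-score means stronger inhibition of depolarization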
Target sequence (Q61143 whole entry, looked up): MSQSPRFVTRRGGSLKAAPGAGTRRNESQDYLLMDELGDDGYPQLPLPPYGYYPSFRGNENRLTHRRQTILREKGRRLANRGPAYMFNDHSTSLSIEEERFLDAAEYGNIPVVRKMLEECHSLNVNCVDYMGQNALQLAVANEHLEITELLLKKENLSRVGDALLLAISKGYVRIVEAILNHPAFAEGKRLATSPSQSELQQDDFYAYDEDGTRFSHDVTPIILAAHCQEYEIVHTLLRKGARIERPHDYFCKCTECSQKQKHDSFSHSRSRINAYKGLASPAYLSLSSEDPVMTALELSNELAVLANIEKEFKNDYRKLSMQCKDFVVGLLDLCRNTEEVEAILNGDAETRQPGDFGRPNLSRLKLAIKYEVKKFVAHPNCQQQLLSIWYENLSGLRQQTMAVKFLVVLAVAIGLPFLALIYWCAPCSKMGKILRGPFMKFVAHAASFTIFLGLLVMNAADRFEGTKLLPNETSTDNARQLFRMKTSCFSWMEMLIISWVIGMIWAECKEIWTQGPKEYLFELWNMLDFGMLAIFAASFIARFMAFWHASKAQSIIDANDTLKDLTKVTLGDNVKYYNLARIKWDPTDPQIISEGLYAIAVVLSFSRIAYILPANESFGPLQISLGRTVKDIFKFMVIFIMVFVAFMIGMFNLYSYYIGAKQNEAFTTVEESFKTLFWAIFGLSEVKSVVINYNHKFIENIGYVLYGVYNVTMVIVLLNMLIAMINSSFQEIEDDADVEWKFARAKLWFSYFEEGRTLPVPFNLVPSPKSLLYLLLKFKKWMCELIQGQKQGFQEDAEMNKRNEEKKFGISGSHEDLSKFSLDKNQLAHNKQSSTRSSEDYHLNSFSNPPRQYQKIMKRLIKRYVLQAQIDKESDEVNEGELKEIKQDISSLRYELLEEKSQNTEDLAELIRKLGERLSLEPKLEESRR
TRPC4 inh: blocks the mouse TRPC4 cation channel; Q9QUQ5; AID 2247; 300,000 tested, 0.39% active; HEK293 TRPC4beta/mu-opioid, DAMGO-evoked Fluo4 calcium flux; stronger effect = lower value; B-score at 10 µM;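 active means B-score over 3 SD under the library average, no early fluorescence shift, positive overall ratio signal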
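Assay system: Stable TRPC4beta/mu-opioid receptor HEK293 cells | Reagent: DAMGO in two steps, submaximal then maximal | Compound dosing: Single concentration per test compound | Signal: Fluo4 Ca2+ flux fluorescence | Evaluation: Per-well B score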
TRPC6 act: activators of mouse TRPC6 channel. 310,000 tested, 0.13% active. Q61143. HEK293-TRPC6 membrane potential dye fluorescence; stronger effect = higher value. B-score at 10 µM;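 active means B-score of the integrated fluorescence ratio above library mean plus 3 SD, and starting fluorescence ratio within library mean plus 5 SD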;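 further: higher score means more depolarization so channel activation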
TRPC4 agonist: opens the mouse TRPC4 cation channel; Q9QUQ5; HEK293 TRPC4beta/mu-opioid, Fluo4 calcium fluorescence; stronger effect = higher value; B-score at 10 µM; 310,000 tested, 0.49% active; AID 2237;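 active means B-score above 5 SD of library B-scores, and initial fluorescence ratio not above library mean plus 5 SD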;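 further: positive B-score marks a calcium rise read as TRPC4 activation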
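Assay system: HEK293 cells stably co-expressing mouse TRPC4beta and mu-opioid receptor / Timing: Fluo4 dye loading 45 min at room temperature, 110 s recording / Signal: Fluo4 calcium-sensitive dye fluorescence, kinetic, 1 Hz baseline / Read-out: integrated baseline-normalised fluorescence ratio, converted to per-well B score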
TRPC4 PAM: allosterically enhances the mouse TRPC4 cation channel; B-score at 10 µM; Q9QUQ5; HEK293 TRPC4beta/mu-opioid, DAMGO EC20, Fluo-4 Ca2+ flux; stronger effect = higher value; 310,000 tested, 0.42% active;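 active means B-score of calcium response area above 5 SD of library B-scores, with initial fluorescence ratio within 5 SD of library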
Kir21 inh: Kir2.1 (mouse) channel inhibition | 310,000 tested, 0.85% active | HEK293-Kir2.1, FluxOR thallium flux fluorescence; stronger effect = lower value | AID 1672 | B-score at 10 µM;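 active means fluorescence ratio B-score at or below minus 3 SD of library scores, with starting-brightness B-score within 2 SD, cut at about -4.2 in these data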;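 further: channel flux triggered by added potassium and thallium sulfate stimulus; B-score of peak minus minimum fluorescence over baseline after thallium stimulus; more negative B-score means stronger Kir2.1 block with less thallium influx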
A number is an active result; i = inactive. Hits are enriched below; roughly 2.9% of the tested compounds scored in any of these assays.

SMILES	TRPC6 inhibitor	TRPC4 inh	TRPC6 act	TRPC4 agonist	TRPC4 PAM	Kir21 inh
Cc1cc([N+](=O)[O-])nn1Cc1noc(C(=O)NCCc2ccccn2)n1	i	i	i	79	i	i
Cc1c(C(=O)c2ccc(Cl)cc2[N+](=O)[O-])c2ccccn2c1CCC#N	i	i	i	i	14	i
CCOC(=O)c1sc2nc(N3CCOCC3)c3c(c2c1N)CCN(C)C3	-6.98	i	i	i	i	i
COc1ccccc1N1CCN(C(=O)c2cc(C(C)(C)C)oc2C)CC1	i	i	i	i	i	i
Fc1ccc(COc2ccc(Br)cc2CNCc2ccncc2)cc1	i	i	i	i	i	-4.4
COc1ccc(OC)c(S(=O)(=O)N/N=C(/C)c2ccc3c(c2)OCO3)c1	i	i	i	i	i	i
COc1ccccc1C(=O)Nc1ccc(C(=O)N2CCCCC2)cc1	i	i	i	i	i	i
O=C(O)CN1C(=O)C(=O)N(Cc2ccccc2F)C1=O	i	i	i	i	i	i
CN1CCN(CCCN(Cc2ccco2)C(=S)Nc2ccc(Cl)cc2)CC1	i	i	i	i	i	i
Cc1cc(NCC2CCCCC2)nc2ccccc12	i	i	i	i	i	i
CCCn1cc(SCC(=O)NCc2ccc3c(c2)OCO3)c2ccccc21	i	i	i	i	i	i
CCc1ccc(NC(=S)NC2CC3CCCC(C2)N3Cc2ccccc2)cc1 (configuration not stated)	i	i	i	51	i	i
CCOC(=O)c1cnc2ccc(OC)cc2c1NCCN1CCOCC1	i	i	i	i	i	i
COc1ccc(-c2nn(-c3ccccc3)cc2C(=O)N2c3ccc(C)cc3C3CN(C)CCC32)cc1 (configuration not stated)	i	i	i	i	15	i
COc1ccccc1CNCc1cc(OC)c(OC)cc1OC	i	i	i	i	i	i
O=C(C[N+]1(CC#Cc2ccccc2)CCCCC1)c1ccc(Cl)cc1	i	-6	i	i	i	i
COc1ccc(NC(=O)C(c2ccccc2)N2CCN(c3ccccn3)CC2)cc1Cl (configuration not stated)	i	i	i	i	i	i
CCCCCCCNC(=O)C1(CC2CC(c3cccc(Br)c3)=NO2)CCN(C(=O)c2ccccc2)CC1 (configuration not stated)	i	i	i	i	i	i
COc1ccc(CN2CCC(C(=O)c3ccc(Cl)cc3)CC2)cc1	i	i	i	i	i	-9.8
CCN(CC)CCNC(=O)CCc1c(C)nc2c(c(C)nn2-c2ccc(C)cc2)c1C	i	i	i	i	i	-4.5
NNC(=O)c1[nH]c2ccc([N+](=O)[O-])cc2c1-c1ccccc1	i	-6	i	i	i	i
COc1ccc(/C=C2\COc3ccccc3C2=O)cc1OC	i	i	i	i	i	i
OCc1cn(-c2ccccc2)nc1-c1ccc2c(c1)OCCO2	i	i	i	i	i	i
CCn1c(C)c(C(=O)c2ccccc2)c(C#N)c1C(=O)O	i	i	i	i	i	i
COc1ccccc1NC(=O)Nc1cnccn1	i	i	i	i	i	i
SMILES	TRPC6 inhibitor	TRPC4 inh	TRPC6 act	TRPC4 agonist	TRPC4 PAM	Kir21 inh
O=C(Nc1ccccc1N1CCN(c2ccccc2)CC1)c1ccccc1	i	i	i	i	i	i
COc1ccc(CN2CCNC(=O)C2CC(=O)NC2CCCC2)c(C)c1C (configuration not stated)	i	-6	i	i	i	i
COc1ccc(S(=O)(=O)NCCSCc2ccco2)cc1Cl	i	i	i	i	i	-6.3
Cc1ccc(C2(CCNCc3ccco3)CCOC(C(C)C)C2)cc1 (configuration not stated)	i	i	i	i	i	-4.3
CN(C)c1ccc(NC(=O)CSc2nnc(-c3ccco3)c(-c3ccco3)n2)cc1	-5	i	i	i	i	i
COc1ccc(CNCC(O)(c2ccc(Cl)cc2)c2ccc(Cl)cc2)cc1	i	i	i	i	i	i
CCN(C(=O)CCNC(=O)Cn1cnc2ccccc2c1=O)c1ccccc1F	i	i	i	i	i	i
COc1ccc(S(=O)(=O)N2CCCCCC2)cc1C(=O)N(C)Cc1ccc(Cl)cc1Cl	i	i	i	i	26	i
CCOC(=O)c1c(NC(=O)CSc2nc3ccc(C)cc3[nH]2)sc2c1CC(C)(C)NC2(C)C	i	i	i	i	i	-4.8
O=C(CSc1ccccc1)Nc1ccccc1N1CCOCC1	i	i	i	i	i	-8.52
O=C(O)CCN1C(=O)c2ccc(NC(=O)Cc3ccc(Cl)cc3)cc2C1=O	i	i	i	i	i	i
O=C(NCCN1CCOCC1)c1cc2sccc2n1Cc1ccc(F)cc1	i	-7	i	i	i	i
CCCOP(=O)(c1ccc(N(C)C)cc1)C(O)c1ccc(Cl)cc1Cl (configuration not stated)	i	i	i	i	10	i
CCOC(=O)c1ccc(NC(=S)N2CCSC2c2ccc(Br)cc2)cc1 (configuration not stated)	i	i	i	i	43	i
Nc1nnc(-c2cccc([N+](=O)[O-])c2)o1	i	i	i	i	i	i
Cc1cc(N2CCCCC2)nc2ccccc12	i	-6	i	i	i	i
CCOc1cc(C2NC(=O)CCC2[N+](=O)[O-])cc(Br)c1OCC (configuration not stated)	i	i	i	i	i	i
COc1ccccc1CCC(=O)N(C)CC(=O)Nc1ccc(Cl)c(C(F)(F)F)c1	i	i	i	i	i	i
COc1ccc(Br)cc1CN1CCN(C(=O)c2cccc(F)c2)CC1	i	i	i	i	i	i
COc1ccc(CSC2=NCCN2)cc1Cl	i	i	i	i	10	i
CCc1cc(C(c2cccc(OC)c2)N2CCOCC2)c(NC(=O)c2ccccc2)s1 (configuration not stated)	i	-6	i	i	i	i
C=CCC1(Cl)C(=O)C(Cl)=C(N2CCOCC2)C1(OC)OC (configuration not stated)	i	i	i	i	i	i
Cc1cc([N+](=O)[O-])ccc1NC(=O)CSc1nncn1-c1cccnc1	i	i	i	i	i	i
Cc1ccc(S(=O)(=O)N2CCC(C(=O)OCC(=O)N(C)CC(=O)Nc3ccc(F)cc3)CC2)cc1C	i	i	i	i	79	i
CN(C)CC(CCC(CN(C)C)C(O)(c1ccccc1)c1ccccc1)C(O)(c1ccccc1)c1ccccc1 (configuration not stated)	i	-8	i	i	i	-5.6
Cc1ccc2oc(C(=O)N(C)Cc3ccc(C)o3)c(C)c2c1	i	-6	i	i	i	i
CC(=O)N1CCN(C(c2ccccc2)c2ccccc2)CC1	i	i	i	i	i	i
Cn1cc(CNCc2cnc3ccccn23)c(-c2ccc(Oc3ccccc3)cc2)n1	i	i	i	i	i	i
O=C(OCC(=O)N1CCc2ccccc2C1)c1cccc([N+](=O)[O-])c1	i	-6	i	i	i	i
